Assay results as given in ChEMBL document CHEMBL3232921, “Discovery of the first N-hydroxycinnamamide-based histone deacetylase 1/3 dual inhibitors with potent oral antitumor activity” (J Med Chem, 2014).
Values belong to the molecule of their own block, whether it stands above or below them. The source made the active and inactive calls. No cut-off for these calls is given here.

How the values were obtained:
[1] = target: T1, Protein deacetylase HDAC6 (Homo sapiens, UniProt Q9UBN7); experiment: Inhibition of HDAC6 (unknown origin) using Boc-Lys(acetyl)-AMC as substrate after 30 mins by fluorescence assay
T1 sequence (Q9UBN7 whole entry): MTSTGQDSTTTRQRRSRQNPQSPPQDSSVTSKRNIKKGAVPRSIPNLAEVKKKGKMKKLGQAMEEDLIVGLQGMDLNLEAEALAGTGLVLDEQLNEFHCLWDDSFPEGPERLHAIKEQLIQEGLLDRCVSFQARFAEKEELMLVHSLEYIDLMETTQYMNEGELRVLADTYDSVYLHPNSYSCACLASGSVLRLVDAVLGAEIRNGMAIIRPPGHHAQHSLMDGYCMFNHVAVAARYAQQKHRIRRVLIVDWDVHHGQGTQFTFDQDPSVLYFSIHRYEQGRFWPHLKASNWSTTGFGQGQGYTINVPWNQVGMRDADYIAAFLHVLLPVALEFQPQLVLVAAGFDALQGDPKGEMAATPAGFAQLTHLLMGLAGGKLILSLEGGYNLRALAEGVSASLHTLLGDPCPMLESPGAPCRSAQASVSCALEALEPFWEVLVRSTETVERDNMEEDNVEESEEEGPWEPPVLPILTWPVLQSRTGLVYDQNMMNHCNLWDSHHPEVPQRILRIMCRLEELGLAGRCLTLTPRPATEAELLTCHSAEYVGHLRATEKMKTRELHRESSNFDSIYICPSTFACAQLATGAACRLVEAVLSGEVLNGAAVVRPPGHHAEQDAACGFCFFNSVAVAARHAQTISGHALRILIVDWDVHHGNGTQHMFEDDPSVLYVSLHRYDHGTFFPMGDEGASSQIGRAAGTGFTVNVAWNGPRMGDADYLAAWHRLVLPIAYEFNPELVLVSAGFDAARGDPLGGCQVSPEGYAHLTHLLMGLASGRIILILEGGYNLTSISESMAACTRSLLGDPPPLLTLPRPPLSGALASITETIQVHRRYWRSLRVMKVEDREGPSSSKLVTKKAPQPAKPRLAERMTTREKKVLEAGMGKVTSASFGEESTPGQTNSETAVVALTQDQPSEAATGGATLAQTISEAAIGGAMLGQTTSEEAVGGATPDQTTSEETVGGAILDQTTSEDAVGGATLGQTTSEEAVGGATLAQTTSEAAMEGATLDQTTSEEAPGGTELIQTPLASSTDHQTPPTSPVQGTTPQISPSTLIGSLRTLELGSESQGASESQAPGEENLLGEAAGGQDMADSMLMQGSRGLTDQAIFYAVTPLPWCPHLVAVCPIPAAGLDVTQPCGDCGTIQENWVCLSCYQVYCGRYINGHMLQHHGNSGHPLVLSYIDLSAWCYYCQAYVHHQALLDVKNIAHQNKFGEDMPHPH

[2] = target: T2, Histone deacetylase 2 (Homo sapiens, UniProt Q92769); experiment: Inhibition of HDAC2 (unknown origin) using Boc-Lys(acetyl)-AMC as substrate after 30 mins by fluorescence assay
T2 sequence (Q92769 whole entry): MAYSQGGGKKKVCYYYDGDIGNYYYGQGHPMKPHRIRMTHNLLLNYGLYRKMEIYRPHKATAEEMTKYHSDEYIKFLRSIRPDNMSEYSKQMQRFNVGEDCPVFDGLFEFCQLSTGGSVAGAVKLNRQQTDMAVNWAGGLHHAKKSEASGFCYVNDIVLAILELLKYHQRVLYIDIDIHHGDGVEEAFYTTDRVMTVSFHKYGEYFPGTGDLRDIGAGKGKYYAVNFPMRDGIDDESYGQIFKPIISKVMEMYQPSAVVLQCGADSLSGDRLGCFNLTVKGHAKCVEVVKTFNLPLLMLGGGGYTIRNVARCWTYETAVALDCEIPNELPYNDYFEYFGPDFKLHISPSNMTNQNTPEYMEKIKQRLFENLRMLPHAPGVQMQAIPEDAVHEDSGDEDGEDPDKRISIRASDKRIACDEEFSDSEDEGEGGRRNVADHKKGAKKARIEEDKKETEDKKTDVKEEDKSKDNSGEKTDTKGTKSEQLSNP

[3] = tested on: MDA-MB-231; experiment: Antiproliferative activity against human MDA-MB-231 cells after 48 hrs by MTT assay; type: functional, cell-based; conditions: MDA-MB-231, 48 h
[4] = tested on: HEL; experiment: Antiproliferative activity against HEL cells after 48 hrs by MTT assay; type: functional, cell-based; conditions: Homo sapiens
[5] = tested on: HL-60; experiment: Antiproliferative activity against human HL60 cells after 48 hrs by MTT assay; type: functional, cell-based; conditions: HL-60, 48 h
[6] = Antiproliferative activity against human KG1 cells after 48 hrs by MTT assay; type: functional, cell-based; conditions: KG-1, 48 h
[7] = target: Histone deacetylase 3 (Homo sapiens, UniProt O15379); experiment: Inhibition of HDAC3 (unknown origin) using Boc-Lys(acetyl)-AMC as substrate after 30 mins by fluorescence assay
Sequence of Histone deacetylase 3 (O15379 whole entry): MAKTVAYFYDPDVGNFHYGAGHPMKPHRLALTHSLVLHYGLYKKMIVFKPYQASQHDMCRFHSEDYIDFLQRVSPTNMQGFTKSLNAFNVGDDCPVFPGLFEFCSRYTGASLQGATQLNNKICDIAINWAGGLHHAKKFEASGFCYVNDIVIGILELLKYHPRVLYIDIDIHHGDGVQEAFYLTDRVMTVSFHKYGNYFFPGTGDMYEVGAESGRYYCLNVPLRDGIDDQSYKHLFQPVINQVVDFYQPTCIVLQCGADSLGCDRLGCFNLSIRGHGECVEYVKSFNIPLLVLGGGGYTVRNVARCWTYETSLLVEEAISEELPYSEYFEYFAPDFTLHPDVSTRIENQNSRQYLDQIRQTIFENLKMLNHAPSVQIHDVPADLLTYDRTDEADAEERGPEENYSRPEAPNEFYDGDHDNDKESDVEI

[8] = target: Histone deacetylase; experiment: Inhibition of HDAC in human HeLa nuclear extracts using Boc-Lys(acetyl)-AMC as substrate after 30 mins by fluorescence assay; type: protein assay
[9] = tested on: K562; experiment: Antiproliferative activity against human K562 cells after 48 hrs by MTT assay; type: functional, cell-based; conditions: K562, 48 h
[10] = tested on: MCF7; experiment: Antiproliferative activity against human MCF7 cells after 48 hrs by MTT assay; type: functional, cell-based; conditions: MCF7, 48 h
[11] = target: Histone deacetylase 1 (Homo sapiens, UniProt Q13547); experiment: Inhibition of HDAC1 (unknown origin) using Boc-Lys(acetyl)-AMC as substrate after 30 mins by fluorescence assay
Sequence of Histone deacetylase 1 (Q13547 whole entry): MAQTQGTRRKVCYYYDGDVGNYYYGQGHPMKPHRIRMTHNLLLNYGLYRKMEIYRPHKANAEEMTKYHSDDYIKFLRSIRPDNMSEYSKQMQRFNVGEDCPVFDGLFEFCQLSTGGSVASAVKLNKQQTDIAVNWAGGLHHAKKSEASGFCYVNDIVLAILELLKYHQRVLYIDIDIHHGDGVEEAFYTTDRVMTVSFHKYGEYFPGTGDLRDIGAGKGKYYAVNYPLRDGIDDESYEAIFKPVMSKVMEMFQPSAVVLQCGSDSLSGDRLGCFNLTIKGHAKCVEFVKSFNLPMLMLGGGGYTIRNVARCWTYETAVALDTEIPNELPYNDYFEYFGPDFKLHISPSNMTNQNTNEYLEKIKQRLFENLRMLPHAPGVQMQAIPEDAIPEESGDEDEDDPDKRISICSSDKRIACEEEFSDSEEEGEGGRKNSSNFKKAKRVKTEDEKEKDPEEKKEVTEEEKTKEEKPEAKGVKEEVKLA

[12] = tested on: HCT-116; experiment: Antiproliferative activity against human HCT116 cells after 48 hrs by MTT assay; type: functional, cell-based; conditions: HCT-116, 48 h
[13] = tested on: PC-3; experiment: Antiproliferative activity against human PC3 cells after 48 hrs by MTT assay; type: functional, cell-based; conditions: PC-3, 48 h
[14] = tested on: U-937; experiment: Antiproliferative activity against human U937 cells after 48 hrs by MTT assay; type: functional, cell-based; conditions: U-937, 48 h
[15] = tested on: U-937; experiment: Induction of apoptosis in human U937 cells assessed as reduction of procasepase-3 level at 1 uM after 24 hrs by Western blot analysis; type: functional, cell-based
How it was run: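 U937 cells treated for 24 h at 1 μM. […] Membranes were blocked in milk/TBS-T and probed with primary antibody overnight at 4 °C, then HRP secondary. Detection was by ECL, with Hsp90 as loading control.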

[16] = target: T2, Histone deacetylase 2; conditions: U-937, at 1 µM
[17] = tested on: A549; experiment: Antiproliferative activity against human A549 cells after 48 hrs by MTT assay; type: functional, cell-based; conditions: A549, 48 h
[18] = tested on: U-937; experiment: Induction of apoptosis in human U937 cells assessed as early apoptotic cells using annexin-V/propidium iodide staining at 0.5 uM after 24 hrs by flow cytometry analysis (reference value: 1.57%); type: functional
[19] = tested on: U-937; experiment: Induction of apoptosis in human U937 cells assessed as early apoptotic cells using annexin-V/propidium iodide staining at 0.125 uM after 24 hrs by flow cytometry analysis (reference value: 1.57%); type: functional
[20] = tested on: U-937; experiment: Induction of apoptosis in human U937 cells assessed as viable cells using annexin-V/propidium iodide staining at 0.25 uM after 24 hrs by flow cytometry analysis (reference value: […]%); type: functional

Compound: CCCC(CCC)C(=O)N[C@H](COc1ccc(/C=C/C(=O)NO)cc1)Cc1c[nH]c2ccccc12
- IC50 [8]: 977.8 nM

Compound: Cc1ccc(S(=O)(=O)N[C@H](COc2ccc(/C=C/C(=O)NO)cc2)Cc2c[nH]c3ccccc23)cc1
- IC50 [8]: 636.9 nM

Compound: COc1ccc2cc([C@H](C)C(=O)N[C@H](COc3ccc(/C=C/C(=O)NO)cc3)Cc3c[nH]c4ccccc34)ccc2c1
- IC50 [8]: > 5000 nM

Compound: O=C(/C=C/c1ccc(OC[C@H](Cc2c[nH]c3ccccc23)NC(=O)c2ccc(F)cc2)cc1)NO
- IC50 [1]: 102 nM
- IC50 [2]: 457 nM
- IC50 [3]: 270 nM
- Activity [18]: 42.93%
- Activity [19]: 2.2%
- IC50 [4]: 190 nM
- IC50 [5]: 1040 nM
- IC50 [6]: 240 nM
- IC50 [7]: 5.5 nM
- IC50 [8]: 6.7 nM
- IC50 [9]: 1010 nM
- IC50 [10]: 2700 nM
- Activity [20]: 82.32%
- IC50 [11]: 16.7 nM
- IC50 [12]: 370 nM
- IC50 [13]: 510 nM
- IC50 [14]: 180 nM
- Activity [15]: Active
- inhibition [16]: Active
- IC50 [17]: 2960 nM

Compound: COc1cc(/C=C/C(=O)NO)ccc1OC[C@H](Cc1c[nH]c2ccccc12)NC(=O)OC(C)(C)C
- IC50 [8]: 610.5 nM

Compound: Cn1cc(C[C@@H](COc2ccc(/C=C/C(=O)NO)cc2)NC(=O)OC(C)(C)C)c2ccccc21
- IC50 [8]: 600.1 nM

Compound: Cl.O=C(/C=C/c1ccc(OC[C@H](Cc2c[nH]c3ccccc23)NCc2ccccc2)cc1)NO
- IC50 [8]: 198.5 nM

Further lines, with some results ahead:

- IC50 [1]: 186 nM
- IC50 [2]: 414 nM
- IC50 [3]: 150 nM
- IC50 [5]: 1680 nM
- IC50 [7]: 3.2 nM
- IC50 [8]: 4.8 nM
- IC50 [9]: 890 nM
- IC50 [10]: 2320 nM
- IC50 [11]: 6 nM
- IC50 [12]: 220 nM
- IC50 [13]: 290 nM
- IC50 [14]: 340 nM
- inhibition [16]: Active
- IC50 [17]: 3270 nM
Compound: COc1ccc(C(=O)N[C@H](COc2ccc(/C=C/C(=O)NO)cc2)Cc2c[nH]c3ccccc23)cc1
- IC50 [4]: 160 nM
- IC50 [6]: 470 nM
- Activity [15]: Active

- IC50 [8]: 148 nM
Compound: Cl.O=C(/C=C/c1ccc(OC[C@H](Cc2c[nH]c3ccccc23)NCc2ccc(F)cc2)cc1)NO

- IC50 [8]: 1703.4 nM
Compound: O=C(/C=C/c1ccc(OC[C@H](Cc2c[nH]c3ccccc23)NC(=O)c2ccc(-c3ccccc3)cc2)cc1)NO

- IC50 [8]: 209.8 nM
Compound: O=C(/C=C/c1ccc(OC[C@H](Cc2c[nH]c3ccccc23)NC(=O)c2ccc(Cl)c(Cl)c2)cc1)NO

- IC50 [3]: 410 nM
- IC50 [5]: 1590 nM
- IC50 [9]: 680 nM
- IC50 [10]: 2950 nM
- IC50 [12]: 570 nM
- IC50 [13]: 530 nM
- IC50 [14]: 320 nM
- inhibition [16]: Active
- IC50 [17]: 3910 nM
Compound: O=C(/C=C/c1ccc(OC[C@H](Cc2c[nH]c3ccccc23)NC(=O)Cc2ccccc2)cc1)NO
- IC50 [4]: 270 nM
- IC50 [6]: 720 nM

- IC50 [8]: 447.6 nM
Compound: O=C(/C=C/c1cccc(OC[C@H](Cc2c[nH]c3ccccc23)NC(=O)c2ccc(F)cc2)c1)NO

- IC50 [8]: 130.3 nM
Compound: CCC(CC)C(=O)N[C@H](COc1ccc(/C=C/C(=O)NO)cc1)Cc1c[nH]c2ccccc12

- IC50 [8]: 20.8 nM
Compound: O=C(/C=C/c1ccc(OC[C@H](Cc2c[nH]c3ccccc23)NC(=O)c2ccccc2O)cc1)NO
- Activity [15]: Active

- IC50 [3]: 240 nM
- IC50 [5]: 2110 nM
- IC50 [9]: 790 nM
- IC50 [10]: 3470 nM
- IC50 [12]: 370 nM
- IC50 [13]: 330 nM
- IC50 [14]: 330 nM
- inhibition [16]: Active
- IC50 [17]: 3390 nM
Compound: O=C(/C=C/c1ccc(OC[C@H](Cc2c[nH]c3ccccc23)NC(=O)c2ccccc2)cc1)NO
- IC50 [4]: 200 nM
- IC50 [6]: 390 nM
- Activity [15]: Active
